In ChEMBL document CHEMBL4354866, “TREK Channel Family Activator with a Well-Defined Structure-Activation Relationship for Pain and Neurogenic Inflammation” (J Med Chem, 2020):
Activity calls are given as the source filed them. The calls are words filed in the database; no cut-off is given here.

What was measured:
[1] = target: T1, Potassium channel subfamily K member 2 (Homo sapiens) (UniProt O95069); assay: (§1) Activation of recombinant human TREK1 expressed in HEK293T cells assessed as increase in K+ current amplitude by whole cell voltage clamp electrophysiological analysis; type: cell-based
T1 sequence (whole entry): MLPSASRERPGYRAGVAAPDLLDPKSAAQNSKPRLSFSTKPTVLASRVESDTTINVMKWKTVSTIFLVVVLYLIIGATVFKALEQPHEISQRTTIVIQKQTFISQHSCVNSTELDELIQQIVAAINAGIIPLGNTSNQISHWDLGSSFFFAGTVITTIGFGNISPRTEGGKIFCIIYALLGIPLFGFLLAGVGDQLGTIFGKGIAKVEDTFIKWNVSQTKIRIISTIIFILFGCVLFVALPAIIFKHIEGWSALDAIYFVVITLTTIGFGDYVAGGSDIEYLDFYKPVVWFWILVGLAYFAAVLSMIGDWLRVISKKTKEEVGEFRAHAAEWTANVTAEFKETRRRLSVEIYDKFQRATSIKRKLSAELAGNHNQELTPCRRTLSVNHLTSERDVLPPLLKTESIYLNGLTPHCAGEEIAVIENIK
In short: (§2)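 Transiently transfected HEK-293T cells, whole-cell voltage clamp. Held at -60 mV, 500-ms ramp -120 to +60 mV. Pipette (mM) 140 KCl, 5 EGTA, 10 HEPES, pH 7.4; external 145 NaCl, 4 KCl, pH 7.3. Compound diluted from 10 mM DMSO stock and applied extracellularly. Current increase over control fitted to concentration–response curves for EC50.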

[2] = target: T2, Potassium channel subfamily K member 2 (Homo sapiens, UniProt O95069); assay: as §1; type: cell-based; in short: as §2
T2 sequence (O95069 whole entry): T1 sequence (whole entry)

[3] = target: T1, Potassium channel subfamily K member 2 (Homo sapiens); assay: Activation of recombinant human TREK1 expressed in HEK293T cells assessed as change in single channel conductance by outside-out patch electrophysiological analysis; type: cell-based
In short: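 Outside-out patches from HEK-293T cells transfected with human TREK-1 (pEGFP-N1). Pipettes 7–15 MΩ. Open probability measured at -60 and +60 mV. Conductance taken as first open-state current amplitude divided by voltage at ±60 mV.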

[4] = target: T3, Potassium channel subfamily K member 4 (Homo sapiens, UniProt Q9NYG8); assay: Activation of recombinant human TRAAK expressed in HEK293T cells assessed as increase in K+ current amplitude by whole cell voltage clamp electrophysiological analysis; type: cell-based; in short: as §2
T3 sequence (Q9NYG8 whole entry): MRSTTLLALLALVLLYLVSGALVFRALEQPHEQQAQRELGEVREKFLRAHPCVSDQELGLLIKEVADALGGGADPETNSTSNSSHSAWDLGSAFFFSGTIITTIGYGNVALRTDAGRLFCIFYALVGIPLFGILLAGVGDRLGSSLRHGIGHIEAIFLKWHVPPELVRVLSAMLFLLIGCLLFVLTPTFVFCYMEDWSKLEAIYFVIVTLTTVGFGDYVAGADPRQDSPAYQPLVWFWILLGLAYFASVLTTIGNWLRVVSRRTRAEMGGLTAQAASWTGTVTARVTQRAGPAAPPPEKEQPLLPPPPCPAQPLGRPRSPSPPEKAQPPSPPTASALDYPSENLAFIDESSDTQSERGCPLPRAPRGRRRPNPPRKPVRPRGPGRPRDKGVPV

[5] = system: Potassium channel subfamily K member 2 (Homo sapiens), O95069 [Y285A]; assay: Activation of recombinant human TREK1 Y285A mutant expressed in HEK293T cells assessed as increase in K+ current amplitude by whole cell voltage clamp electrophysiological analysis; type: cell-based; in short: as §2
[6] = target: Potassium channel subfamily K member 2 (Homo sapiens, UniProt O95069, G275C); assay: Activation of recombinant human TREK1 G275C mutant expressed in HEK293T cells assessed as increase in K+ current amplitude by whole cell voltage clamp electrophysiological analysis; type: cell-based
In short: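 Human TREK-1 G275C expressed in HEK-293T, whole-cell ramp recordings. Tested with or without MTSET, 1 mM final, diluted from 0.5 M DMSO stock within 120 s of application. Concentration–response curves for EC50, n = 5–19; 10 μM single-point comparison by one-way ANOVA with Tukey test.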

[7] = Drug uptake in BALB/c mouse plasma at 5 mg/kg, ip administered as single dose by LC-MS/MS analysis; type: ADME, organism-based; conditions: in vivo
In short: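 BALB/c mice (n = 6) given a single 5 mg/kg i.p. dose as a 0.5 mg/ml solution in 5% DMSO/5% Tween 80/90% saline. Plasma sampled at 0.083–8 h. Concentrations measured by LC-MS/MS against spiked standard curves; AUC, Tmax, Cmax and T1/2 calculated by non-compartmental analysis of mean concentrations.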

[8] = system: Mus musculus; assay: (§3) Analgesic activity in cerulein-induced mouse model of acute pancreatitis assessed as reduction in pancreatic necrosis at 10 mg/kg, ip administered at 2 hrs interval for 10 hrs starting from post-first cerulein challenge and measured 12 hrs post-first cerulein challenge by H and E staining based histopathological analysis; type: functional, organism-based
In short: (§4)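 Cerulein pancreatitis: 7 hourly i.p. injections of 50 µg/kg; 10 mg/kg compound i.p. at 2, 4, 6, 8 and 10 h. Mice killed at 12 h and pancreas harvested for MPO activity and H&E histology. Ten random fields per slide scored blind by two observers for edema, inflammatory infiltration and acinar necrosis; n = 6.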

[9] = system: Mus musculus; assay: as §3, with “inflammatory infiltration” for “necrosis”; type: functional, organism-based; in short: as §4
[10] = system: Mus musculus; assay: Analgesic activity in mouse model of spared nerve injury assessed as reduction in number of hind paw lifting at 5 mg/kg, ip incubated for 30 mins measured within 5 mins by spontaneous pain test; type: functional, organism-based
In short: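 SNI mice, day 7, acclimated 3 days on a wire-mesh floor. Compound 5 mg/kg i.p. Starting 30 min after injection, mice were videotaped for 5 min and left hindpaw flinches counted blind; n = 7.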

Potassium channel subfamily K member 2 (Homo sapiens, UniProt O95069, G275C), sequence (O95069 whole entry G275C): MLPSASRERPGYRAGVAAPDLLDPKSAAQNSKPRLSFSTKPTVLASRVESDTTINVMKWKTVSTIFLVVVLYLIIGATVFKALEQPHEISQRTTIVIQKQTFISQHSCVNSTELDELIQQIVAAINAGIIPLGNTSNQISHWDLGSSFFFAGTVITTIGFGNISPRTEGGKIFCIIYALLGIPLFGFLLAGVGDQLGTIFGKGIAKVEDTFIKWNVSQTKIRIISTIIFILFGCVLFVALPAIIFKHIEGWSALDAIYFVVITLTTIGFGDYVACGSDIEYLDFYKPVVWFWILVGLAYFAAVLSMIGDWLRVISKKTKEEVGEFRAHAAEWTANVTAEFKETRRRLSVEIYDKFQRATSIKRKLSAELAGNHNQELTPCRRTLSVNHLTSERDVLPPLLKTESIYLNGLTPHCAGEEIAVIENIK

Activity [1]: Dose-dependent effect
EC50 [2]: 12.8 µM
Activity [3]: inactive
EC50 [4]: 15.3 µM
Activity [5]: inactive
EC50 [6]: 15.2 µM
Drug uptake [7]: Active
Compound: Cc1ccc2nc(-c3ccc(NC(=O)[C@@H]4CC[C@H](C(=O)O)C4)cc3)sc2c1
Activity [8]: Active
Activity [9]: Active
Activity [10]: Active
